The target in test [1] is DNA topoisomerase 2-alpha (Homo sapiens) (UniProt P11388). As to the kind of experiment: Inhibition of human topoisomerase 2-mediated plasmid DNA cleavage at 25 to 200 uM after 10 mins by agarose gel electrophoresis electrophoresis. A digest of the protocol:
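Relaxed plasmid (0.3 μg) with 5 units human Topo II and 1 mM ATP at 37 °C for 10 min. Buffer: pH 8, 10 mM MgCl2. Stopped with 1% SDS, then EDTA and proteinase K at 50 °C for 60 min. Extracted and run on ethidium agarose gels.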

The target of test [2] is T1, DNA topoisomerase 1 (Homo sapiens) (UniProt P11387).
T1 sequence (whole entry): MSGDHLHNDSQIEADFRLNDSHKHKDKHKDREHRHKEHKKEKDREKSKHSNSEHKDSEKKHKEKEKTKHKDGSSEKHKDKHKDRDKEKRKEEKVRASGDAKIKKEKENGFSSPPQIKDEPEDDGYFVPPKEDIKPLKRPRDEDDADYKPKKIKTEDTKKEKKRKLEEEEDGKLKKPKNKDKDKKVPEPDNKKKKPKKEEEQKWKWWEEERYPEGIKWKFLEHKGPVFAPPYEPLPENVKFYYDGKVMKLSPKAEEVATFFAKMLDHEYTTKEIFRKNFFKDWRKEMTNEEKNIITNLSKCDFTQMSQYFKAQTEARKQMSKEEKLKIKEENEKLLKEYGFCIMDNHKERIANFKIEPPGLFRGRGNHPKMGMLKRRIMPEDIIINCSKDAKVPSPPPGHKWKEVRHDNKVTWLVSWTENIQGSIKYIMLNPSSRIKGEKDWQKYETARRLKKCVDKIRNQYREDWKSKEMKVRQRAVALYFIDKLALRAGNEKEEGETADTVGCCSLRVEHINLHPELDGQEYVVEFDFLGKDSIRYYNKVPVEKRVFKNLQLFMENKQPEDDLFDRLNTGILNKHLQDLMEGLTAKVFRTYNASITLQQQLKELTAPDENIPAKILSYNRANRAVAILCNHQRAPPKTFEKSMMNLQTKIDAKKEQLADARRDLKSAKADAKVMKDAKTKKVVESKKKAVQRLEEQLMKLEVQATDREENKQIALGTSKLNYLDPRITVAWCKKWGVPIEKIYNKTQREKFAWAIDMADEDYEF
As to the kind of experiment: Dissociation of human topo 1-CPT-DNA ternary complex assessed as reduction in nicked DNA formation at 160 uM after 10 mins by dilution DNA cleavage assay relative to untreated-control. Details: scale not given: the % may be the effect or the level left. In outline: (§1)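 Topo I cleavage mix (0.6 μg relaxed plasmid, 5 units human Topo I, 2.5 μM CPT), 37 °C 5 min. Then diluted 10-fold in drug-free buffer or buffer holding 2.5 μM CPT, 160 μM SD8, or both, 37 °C 10 min. SDS/EDTA/proteinase K workup. Nicked DNA normalized to the undiluted control; mean and absolute deviation of two assays.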

Test [3] has as its target T1, DNA topoisomerase 1 (Homo sapiens). As to the kind of experiment: Dissociation of human topo 1-CPT-DNA ternary complex assessed as reduction in nicked DNA formation at 160 uM after 10 mins by dilution DNA cleavage assay in presence of 2.5 uM CPT. The arrangement: scale not given: the % may be the effect or the level left. In outline: as §1
Test [4] has the same target. As to the kind of experiment: Dissociation of human topo 1-CPT-DNA ternary complex assessed as reduction in nicked DNA formation at 160 uM after 10 mins by dilution DNA cleavage assay. Details: scale not given: the % may be the effect or the level left. In outline:
as §1

Test [5] addresses DNA topoisomerase 2-alpha (Homo sapiens) (UniProt P11388). As to the kind of experiment: Dissociation of human topo 2-etoposide-DNA ternary complex assessed as nicked DNA formation at 150 uM after 20 mins by two-step DNA cleavage assay. Conditions: in the assay text read “linear DNA” for “nicked DNA”. In outline: (§2)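 Human Topo II with 7.5 μM etoposide on relaxed plasmid DNA (50 mM Tris-HCl pH 8, 10 mM MgCl2, 10 mM DTT, 1 mM ATP, BSA; 6-fold scale), 37 °C 5 min. Then 150 μM SD8 or 2% DMSO at 37 °C. Timed aliquots stopped with 1% SDS, then EDTA/proteinase K 50 °C 60 min. Linear DNA quantified on ethidium agarose gels.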

Test [6] addresses T1, DNA topoisomerase 1 (Homo sapiens). As to the kind of experiment: Dissociation of human topo 1-CPT-DNA ternary complex assessed as reduction in nicked DNA formation measuring remaining ternary complex at 150 uM after 20 mins by two-step DNA cleavage assay. In outline: (§3)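 Topo I with 7.5 μM CPT on relaxed plasmid DNA (6-fold scaled cleavage mix: 50 mM Tris-HCl pH 7.5, 1 mM MgCl2, 1 mM DTT, BSA), 37 °C 5 min. Then 150 μM SD8 or DMSO (2% final), continued at 37 °C. Aliquots taken at set times, stopped with 1% SDS, then EDTA/proteinase K 37 °C 15 min. Nicked DNA read on ethidium agarose gels.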

Test [7] addresses DNA topoisomerase 2-alpha (Homo sapiens) (UniProt P11388). As to the kind of experiment: Dissociation of human topo 2-etoposide-DNA ternary complex assessed as reduction in […] formation at 150 uM by two-step DNA cleavage assay. A digest of the protocol:
as §2

The target in test [8] is T1, DNA topoisomerase 1 (Homo sapiens). As to the kind of experiment: Dissociation of human topo 1-CPT-DNA ternary complex assessed as reduction in nicked DNA formation at 150 uM by two-step DNA cleavage assay. The arrangement: scale not given: the % may be the effect or the level left. A digest of the protocol:
as §3

For test [9], the target named is DNA topoisomerase 2-alpha (Homo sapiens) (UniProt P11388). As to the kind of experiment: Inhibition of human topoisomerase 2-mediated plasmid DNA cleavage preincubated at 150 uM for 5 mins before addition of poison measured after 10 mins by agarose gel electrophoresis. In outline: (§4)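 Two-step assay at 4-fold scale: Topo I or human Topo II with 150 μM SD8, 37 °C 5 min. Aliquots then given 7.5 μM CPT (Topo I) or 7.5 μM etoposide (Topo II), 37 °C 10 min. Stopped with 1% SDS, then proteinase K (Topo I 37 °C 15 min; Topo II 50 °C 60 min). Gel readout.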
DNA topoisomerase 2-alpha (Homo sapiens), sequence (P11388 whole entry): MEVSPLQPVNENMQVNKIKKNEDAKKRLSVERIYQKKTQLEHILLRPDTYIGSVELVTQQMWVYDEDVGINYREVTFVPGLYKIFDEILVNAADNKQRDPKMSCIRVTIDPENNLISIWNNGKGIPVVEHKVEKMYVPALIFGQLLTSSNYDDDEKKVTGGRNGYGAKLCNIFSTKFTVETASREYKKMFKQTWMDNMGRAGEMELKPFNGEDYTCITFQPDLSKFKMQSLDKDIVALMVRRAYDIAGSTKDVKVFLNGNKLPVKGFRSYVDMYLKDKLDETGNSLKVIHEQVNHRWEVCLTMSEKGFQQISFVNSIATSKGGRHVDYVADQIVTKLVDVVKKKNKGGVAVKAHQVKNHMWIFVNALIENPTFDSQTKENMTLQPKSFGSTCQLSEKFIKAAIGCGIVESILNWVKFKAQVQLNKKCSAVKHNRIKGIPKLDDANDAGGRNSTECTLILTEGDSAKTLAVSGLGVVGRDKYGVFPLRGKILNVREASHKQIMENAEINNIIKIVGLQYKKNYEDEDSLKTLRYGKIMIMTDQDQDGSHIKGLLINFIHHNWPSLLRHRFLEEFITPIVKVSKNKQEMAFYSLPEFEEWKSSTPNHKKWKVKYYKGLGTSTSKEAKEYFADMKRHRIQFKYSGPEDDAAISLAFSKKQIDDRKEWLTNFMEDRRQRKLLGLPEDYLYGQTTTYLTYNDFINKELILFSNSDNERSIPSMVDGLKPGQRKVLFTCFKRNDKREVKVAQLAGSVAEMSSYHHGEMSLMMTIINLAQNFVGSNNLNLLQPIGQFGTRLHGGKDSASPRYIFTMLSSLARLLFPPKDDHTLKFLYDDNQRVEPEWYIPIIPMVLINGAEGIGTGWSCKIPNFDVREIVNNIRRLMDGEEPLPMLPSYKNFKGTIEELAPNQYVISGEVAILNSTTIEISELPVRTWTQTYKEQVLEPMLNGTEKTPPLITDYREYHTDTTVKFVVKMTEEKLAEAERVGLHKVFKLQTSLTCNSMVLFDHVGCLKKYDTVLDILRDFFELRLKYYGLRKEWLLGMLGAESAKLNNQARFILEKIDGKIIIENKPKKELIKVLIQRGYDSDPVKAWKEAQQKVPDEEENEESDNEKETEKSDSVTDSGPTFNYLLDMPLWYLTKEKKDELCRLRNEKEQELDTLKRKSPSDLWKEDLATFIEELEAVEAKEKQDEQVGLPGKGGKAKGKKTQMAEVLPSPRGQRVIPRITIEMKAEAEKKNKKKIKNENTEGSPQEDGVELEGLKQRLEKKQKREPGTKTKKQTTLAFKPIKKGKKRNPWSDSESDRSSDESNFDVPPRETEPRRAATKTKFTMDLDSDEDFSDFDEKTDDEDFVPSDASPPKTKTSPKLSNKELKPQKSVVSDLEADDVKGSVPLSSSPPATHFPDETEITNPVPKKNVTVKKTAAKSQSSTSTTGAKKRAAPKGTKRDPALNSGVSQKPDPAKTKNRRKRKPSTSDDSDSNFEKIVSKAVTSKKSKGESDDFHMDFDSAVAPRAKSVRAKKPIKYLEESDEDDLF

The target in test [10] is T1, DNA topoisomerase 1 (Homo sapiens). As to the kind of experiment: Inhibition of human topoisomerase 1-mediated plasmid DNA cleavage preincubated at 150 uM for 5 mins before addition of poison measured after 10 mins by agarose gel electrophoresis. In outline: as §4
The target is the same in test [11]. As to the kind of experiment: Inhibition of human topoisomerase 1-mediated plasmid DNA cleavage at 25 to 200 uM after 10 mins by agarose gel electrophoresis. A digest of the protocol: (§5)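 Relaxed plasmid (0.3 μg) with 5 units human Topo I at 37 °C for 10 min. Buffer: pH 7.5, 1 mM MgCl2. Stopped with 1% SDS, then 25 mM EDTA and 100 μg/mL proteinase K, 37 °C 15 min. Phenol extraction, 1.2% agarose gel with ethidium bromide at 2 V/cm for 12 h. 5 μM CPT reaction as control.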

For test [12] the target is unchanged. As to the kind of experiment: Stimulation of human topoisomerase 1-mediated plasmid DNA cleavage at 25 to 200 uM after 10 mins by agarose gel electrophoresis. A digest of the protocol:
as §5

Test [13] shares this target. As to the kind of experiment: Ratio of CPT IC50 to compound IC50 for human topoisomerase 1-mediated relaxation of supercoiled pBR322 DNA.
Another test concerns the target T2, DNA topoisomerase 1 (Homo sapiens, UniProt P11387).
T2 sequence (P11387 whole entry): T1 sequence (whole entry)
As to the kind of experiment: Inhibition of human topoisomerase 1-mediated relaxation of supercoiled pBR322 DNA after 15 to 30 mins by agarose gel electrophoresis. A digest of the protocol: (§6)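 Supercoiled pBR322 (0.3 μg) relaxed by human Topo I (1 unit, 30 min; or 2 units, 15 min) or calf thymus Topo I (0.5 unit, 15 min), 37 °C. Buffer: 50 mM Tris-HCl pH 7.5, 1 mM MgCl2, 1 mM DTT, 50 μg/mL BSA. Stopped with 25 mM EDTA. Run on 1.2% agarose in TAE, ethidium-stained and quantified. IC50 taken from these gels.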

The target of test [14] is T1, DNA topoisomerase 1 (Homo sapiens). As to the kind of experiment: Inhibition of human topoisomerase 1-mediated relaxation of supercoiled pBR322 DNA at 50 to 400 uM after 15 to 30 mins by agarose gel electrophoresis in presence of 200 mM potassium glutamate. In outline: (§7)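 Human Topo I relaxation of supercoiled pBR322 at 37 °C, run as the standard assay. Mg2+ raised up to 1 mM, NaCl up to 100 mM, or potassium glutamate up to 200 mM. Products resolved on agarose gels.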

The target is the same in test [15]. As to the kind of experiment: Inhibition of human topoisomerase 1-mediated relaxation of supercoiled pBR322 DNA at 50 to 400 uM after 15 to 30 mins by agarose gel electrophoresis in presence of 100 mM NaCl. A digest of the protocol: as §7
The target is the same in test [16]. As to the kind of experiment: Inhibition of human topoisomerase 1-mediated relaxation of supercoiled pBR322 DNA at 50 to 400 uM after 15 to 30 mins by agarose gel electrophoresis in presence of 1 mM magnesium. A digest of the protocol:
as §7

In test [17] the target is T3, Topoisomerase I (Bos taurus) (UniProt Q2HPH0).
T3 sequence (whole entry): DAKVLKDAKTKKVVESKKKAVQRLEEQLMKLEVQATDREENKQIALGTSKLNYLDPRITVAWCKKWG
As to the kind of experiment: Inhibition of calf thymus topoisomerase 1-mediated relaxation of supercoiled pBR322 DNA after 15 mins by agarose gel electrophoresis. A digest of the protocol:
as §6

Test [18] addresses DNA topoisomerase 2-alpha (Homo sapiens) (UniProt P11388). As to the kind of experiment: Inhibition of human topoisomerase 2-mediated relaxation of supercoiled pBR322 DNA at 50 to 400 uM after 30 mins by agarose gel electrophoresis. In outline:
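Human Topo II (2 units) relaxed 0.3 μg supercoiled pBR322 at 37 °C for 30 min. Stopped with 25 mM EDTA, 5 min. Analyzed on agarose gels.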

Test [19] addresses T1, DNA topoisomerase 1 (Homo sapiens). As to the kind of experiment: Inhibition of human topoisomerase 1-mediated relaxation of supercoiled pBR322 DNA at 50 to 400 uM after 15 to 30 mins by agarose gel electrophoresis. A digest of the protocol:
as §6

Activity calls are given as the source filed them. The calls are words filed in the database; no cut-off is given here.

Broadly, the IC50 is the concentration at which inhibition is half-maximal. Take `CC(=O)O[C@@H]1[C@@H](C)O[C@@H](c2ccc3c(c2O)[C@@H](O)[C@]24O[C@@]2(C3=O)[C@@]2(O)C(=O)C=C(C)C[C@@]2(O)C[C@@H]4O)C[C@H]1OC(=O)/C=C/C=C/C=C/C=C/C(=O)Nc1c(O)c2ccc(O)c(Cl)c2oc1=O` [SIMOCYCLINONE D8]: the inhibition result in test [1], in test [9], in test [10], in test [11], in [14] and in [15] was “Active” each time. For the same compound, the inhibition entry in test [16], in test [17], in test [18] and in test [19] was “Active” throughout. Besides, the Activity in test [2] turned out to be 20%; in test [3] it was 46%; in test [4], 55%; in test [5] it was 107%; in test [6], 53%; in test [8], 40%. For the same compound, the outcome in test [7] and in test [12] was inactive. Further, the Ratio IC50 in test [13] came out at 0.5. The compound also yielded an IC50 against DNA topoisomerase 1 of 60 µM.

For the origin of these results see ChEMBL document CHEMBL2163298, “Inhibition of human topoisomerases I and II by simocyclinone D8” (J Nat Prod, 2012).
